Data reported in ChEMBL document CHEMBL1130418, “Synthesis and evaluation of 6-(dibromomethyl)-5-nitropyrimidines as potential antitumor agents” (J Med Chem, 1997).

Assays:
Mus musculus [1] = organism: Mus musculus; experiment: The initial growth rate of cells in the presence at the screen concentration 100 mM in leukemic cells (L1210) of mice; format: functional
Mus musculus [2] = organism: Mus musculus; experiment: Concentration required to decrease the growth rate to 50% of control; cell proliferation was not slowed down at screen concentration 100 mM; format: functional, organism-based
Summary of the method: (§1)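 Antiproliferative assay in L1210 murine leukemia or H.Ep.2 human epidermoid carcinoma cells. Cells were counted over time with compound present. Growth rate is the slope of log cell number versus time as a percentage of the control slope. IC50 is the concentration that lowers the growth rate to 50% of control. Values are usually the mean of two concentration–response determinations.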

Mus musculus [3] = organism: Mus musculus; experiment: The concentration required to decrease the estimate of the minimum fraction of leukemic cells (L1210) of mice that survived treatment to 50%. * indicates cell proliferation was not slowed down at screen concentration 100 mM; format: functional, organism-based
Summary of the method: (§2)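 Surviving-fraction estimate in L1210 suspension cultures (Fischer's medium) counted daily over 3 days across compound concentrations. The exponential part of each growth curve was extrapolated back to zero time, and the intercept was expressed as a percentage of the initial cell number. The value is the concentration that lowers this minimum surviving fraction to 50%.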

Mus musculus [4] = organism: Mus musculus; experiment: The concentration required to decrease the estimate of the minimum fraction of leukemic cells (L1210) of mice that survived treatment to 50%; format: functional, organism-based; summary of the method: as §2
HEp-2 [5] = experiment: The initial growth rate of cells in the presence at the screen concentration 100 mM in human epidermoid carcinoma cells (H.Ep.2); format: functional
Summary of the method: (§3)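 H.Ep.2 monolayers were seeded at 2×10^4 cells per flask and switched after 1 day to medium containing compound at the single screen concentration. Duplicate flasks were counted on days 1, 2 and 4. The initial slope of log cell number versus time is given as a percentage of the untreated control slope.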

Mus musculus [6] = organism: Mus musculus; experiment: Concentration required to decrease the growth rate to 50% of control; format: functional, organism-based; summary of the method: as §1
HEp-2 [7] = experiment: Concentration required to decrease the growth rate to 50% of control on H.Ep.2 cells.; format: functional, cell-based; conditions: Homo sapiens
Mus musculus [8] = experiment: Percent treated to untreated control was measured on Leukemia-bearing mice at the dose of 50 mg/kg; format: functional
Summary of the method: (§4)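 Mice were inoculated with P388 leukemia cells, and compound was injected once daily on days 1–5 after inoculation at doses of 200 down to 6.25 mg/kg/injection. T/C% is the life span of treated mice divided by that of untreated tumor-bearing control mice, ×100.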

HEp-2 [9] = experiment: The concentration required to decrease the estimate of the minimum fraction of human epidermoid carcinoma cells that survived treatment to 50% (H.Ep.2); format: functional, cell-based
Summary of the method: (§5)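 Surviving fraction in H.Ep.2 monolayers exposed to compound from day 1 after seeding, with duplicate flasks counted on days 1, 2 and 4. The exponential growth curve was back-extrapolated to zero time, and the intercept was expressed as a percentage of initial cells. The value is the concentration that lowers this minimum surviving fraction to 50%.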

Mus musculus [10] = experiment: Percent treated to untreated control was measured on Leukemia-bearing mice at the dose of 100 mg/kg; format: functional; summary of the method: as §4
Mus musculus [11] = experiment: Percent treated to untreated control was measured on Leukemia-bearing mice at the dose of 25 mg/kg; format: functional
Mus musculus [12] = organism: Mus musculus; experiment: The initial growth rate of cells in the presence at the screen concentration 10 mM in leukemic cells (L1210) of mice; format: functional
HEp-2 [13] = experiment: The concentration required to decrease the estimate of the minimum fraction of human epidermoid carcinoma cells that survived treatment to 50% (H.Ep.2); cell proliferation was not slowed down at screen concentration 100 mM; format: functional, cell-based; summary of the method: as §5
Mus musculus [14] = organism: Mus musculus; experiment: The concentration required to decrease the estimate of the minimum fraction of leukemic cells (L1210) of mice that survived treatment to 50%; cell proliferation was not slowed down at screen concentration 100 mM; format: functional; summary of the method: as §2
HEp-2 [15] = experiment: Concentration required to decrease the growth rate to 50% of control on H.Ep.2 cells; cell proliferation was not slowed at the screen concentration 100 mM; format: functional, cell-based, Homo sapiens
Mus musculus [16] = organism: Mus musculus; experiment: The concentration required to decrease the estimate of the minimum fraction of leukemic cells of mice that survived treatment to 50%; no evidence of surviving cell; format: functional, organism-based
Summary of the method: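 Minimum surviving fraction was estimated by back-extrapolating the exponential portion of treated-cell growth curves to zero time, as a percentage of the initial cell number. The value is the concentration that lowers this to 50%.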

Mus musculus [17] = organism: Mus musculus; experiment: The concentration required to decrease the estimate of the minimum fraction of leukemic cells of mice that survived treatment to 50% (L1210); no evidence of survivin cell
HEp-2 [18] = experiment: The initial growth rate of cells in the presence at the screen concentration 10 mM in human epidermoid carcinoma cells (H.Ep.2); format: functional; summary of the method: as §3
Mus musculus [19] = experiment: Percent treated to untreated control was measured on Leukemia-bearing mice at the dose of 6.25 mg/kg; format: functional; summary of the method: as §4
Mus musculus [20] = organism: Mus musculus; experiment: The concentration required to decrease the estimate of the minimum fraction of leukemic cells (L1210) of mice that survived treatment to 50%; no evidence of surviving cell; format: functional, organism-based; summary of the method: as §2
Mus musculus [21] = experiment: Percent treated to untreated control was measured on Leukemia-bearing mice at the dose of 12.5 mg/kg; format: functional; summary of the method: as §4
Mus musculus [22] = organism: Mus musculus; experiment: The concentration required to decrease the estimate of the minimum fraction of leukemic cells (L1210) of mice that survived treatment to 50%; cell proliferation was not slowed at the screen concentration 100 mM; format: functional; summary of the method: as §2
HEp-2 [23] = experiment: The concentration required to decrease the estimate of the minimum fraction of human epidermoid carcinoma cells that survived treatment to 50% (H.Ep.2); cell proliferation was not slowed at the screen concentration 100 mM; format: functional, cell-based; summary of the method: as §5
Mus musculus [24] = organism: Mus musculus; experiment: Concentration required to decrease the growth rate to 50% of control; cell proliferation was not slowed at the screen concentration 100 mM; format: functional, organism-based; summary of the method: as §1
Mus musculus [25] = organism: Mus musculus; experiment: Concentration required to decrease the growth rate to 50% of control; cell proliferation was not slowed down at screen concentration 10 mM; format: functional, organism-based; summary of the method: as §1
Mus musculus [26] = organism: Mus musculus; experiment: The concentration required to decrease the estimate of the minimum fraction of leukemic cells (L1210) of mice that survived treatment to 50%. * indicates cell proliferation was not slowed down at screen concentration 10 mM; format: functional; summary of the method: as §2
Mus musculus [27] = organism: Mus musculus; experiment: Concentration required to decrease the growth rate to 50% of control.; cell proliferation was not slowed down at screen concentration 10 mM; format: functional, organism-based; summary of the method: as §1

| SMILES | Control (Mus musculus [1]) [%] | IC50 (Mus musculus [4]) [nM] | Control (HEp-2 [5]) [%] | IC50 (Mus musculus [6]) [nM] | further results |
| --- | --- | --- | --- | --- | --- |
| Cc1nc(Cl)nc(Cl)c1[N+](=O)[O-] | 104 | – | – | – | IC50 (Mus musculus [2]): Cell proliferation not slowed; IC50 (Mus musculus [3]): Cell proliferation not slowed |
| CCN(CC)c1nc(OC)nc(C(Br)Br)c1[N+](=O)[O-] | 0 | 5600 | 0 | 5800 | – |
| COc1nc(C(Br)Br)c([N+](=O)[O-])c(N2CCOCC2)n1 | 0 | 560 | 0 | 320 | IC50 (HEp-2 [7]): 1600 nM; T/C (Mus musculus [8]): 101%; IC50 (HEp-2 [9]): 2800 nM; T/C (Mus musculus [10]): 87%; T/C (Mus musculus [11]): 109% |
| COc1nc(C(Br)Br)c([N+](=O)[O-])c(N2CCCC2)n1 | – | 1000 | – | 900 | Control (Mus musculus [12]): 0% |
| COc1nc(CO)c([N+](=O)[O-])c(N2CCOCC2)n1 | 100 | – | 100 | – | IC50 (HEp-2 [13]): Cell proliferation not slowed; IC50 (Mus musculus [2]): Cell proliferation not slowed; IC50 (Mus musculus [14]): Cell proliferation not slowed; IC50 (HEp-2 [15]): Cell proliferation not slowed |
| CCOc1nc(OCC)c([N+](=O)[O-])c(C(Br)Br)n1 | 0 | – | – | 7200 | IC50 (Mus musculus [16]): Not Active |
| CCOc1nc(C(Br)Br)c([N+](=O)[O-])c(N2CCOCC2)n1 | 13 | – | – | 3600 | IC50 (Mus musculus [17]): Not Active |
| CNc1nc(OC)nc(C(Br)Br)c1[N+](=O)[O-] | 0 | 2000 | 0 | 2300 | – |
| COc1nc(C(Br)Br)c([N+](=O)[O-])c(N2CCCCC2)n1 | – | 1800 | – | 540 | Control (HEp-2 [18]): 36%; Control (Mus musculus [12]): 0% |
| COc1nc(N)c([N+](=O)[O-])c(C(Br)Br)n1 | 0 | – | 0 | 2000 | IC50 (HEp-2 [7]): 1600 nM; T/C (Mus musculus [19]): 104%; IC50 (Mus musculus [20]): Not Active; T/C (Mus musculus [21]): 100%; IC50 (HEp-2 [9]): 3300 nM; T/C (Mus musculus [11]): 91% |
| COc1nc(C)c([N+](=O)[O-])c(OC)n1 | 104 | – | 90 | – | IC50 (Mus musculus [22]): Cell proliferation not slowed; IC50 (HEp-2 [23]): Cell proliferation not slowed; IC50 (Mus musculus [24]): Cell proliferation not slowed; IC50 (HEp-2 [15]): Cell proliferation not slowed |
| COc1nc(OC)c([N+](=O)[O-])c(C(Br)Br)n1 | 0 | – | 0 | 1900 | IC50 (HEp-2 [7]): 2500 nM; IC50 (HEp-2 [9]): 2700 nM; IC50 (Mus musculus [16]): Not Active |
| COc1nc(C=P(c2ccccc2)(c2ccccc2)c2ccccc2)c([N+](=O)[O-])c(OC)n1 | – | – | – | – | IC50 (Mus musculus [25]): Cell proliferation not slowed; IC50 (Mus musculus [26]): Cell proliferation not slowed; Control (Mus musculus [12]): 93% |
| COc1nc(/C=C\N(C)C)c([N+](=O)[O-])c(OC)n1 | – | – | – | – | IC50 (Mus musculus [27]): Cell proliferation not slowed; IC50 (Mus musculus [26]): Cell proliferation not slowed; Control (Mus musculus [12]): 87% |
| COc1nc(CBr)c([N+](=O)[O-])c(OC)n1 | 0 | 25000 | 0 | 8000 | – |
| COc1nc(C=O)c([N+](=O)[O-])c(N(C)C)n1 | 0 | 12000 | – | 5900 | – |
| CCCOc1nc(C(Br)Br)c([N+](=O)[O-])c(N2CCOCC2)n1 | – | 6100 | – | 2300 | Control (Mus musculus [12]): 13% |
